# In ChEMBL document CHEMBL1149790, “Synthesis of some novel thiourea derivatives obtained from 5-[(4-aminophenoxy)methyl]-4-alkyl/aryl-2,4-dihydro-3H-1,2,4-triazole-3-thiones and evaluation as antiviral/anti-HIV and anti-tuberculosis agents” (Eur J Med Chem, 2008):
# Assays:
# Human alphaherpesvirus 1 [1] = experiment: Antiviral activity against thymidine kinase deficient and acyclovir resistant HSV1 KOS in human E6SM cells assessed as reduction of virus-induced cytopathogenicity; type: functional; conditions: Human alphaherpesvirus 1, KOS
# In short: (§1)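 Confluent cell monolayers (E6SM, HEL, HeLa or Vero, per line) inoculated with 100 CCID50 virus; 1 h adsorption, residual virus removed, then incubated with compound at 400, 200, 100 … µg/ml. Cytopathicity scored once complete in untreated virus controls; MIC = concentration inhibiting virus-induced cytopathicity.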
# [2] = Cytotoxicity against human HEL cells assessed as reduction of cell growth; type: cell-based
# In short: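 HEL cells; CC50 = compound concentration reducing cell growth by 50%.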
# Human alphaherpesvirus 1 [3] = experiment: Antiviral activity against thymidine kinase deficient and acyclovir resistant HSV1 KOS in human HEL cells assessed as reduction of virus-induced cytopathogenicity; type: functional; conditions: Human alphaherpesvirus 1, KOS; in short: as §1
# Human respirovirus 3 = experiment: Antiviral activity against Parainfluenza 3 virus in african green monkey Vero cells assessed as reduction of virus-induced cytopathogenicity; type: functional; in short: as §1
# Human alphaherpesvirus 1 [4] = experiment: Antiviral activity against HSV1 KOS in human HEL cells assessed as reduction of virus-induced cytopathogenicity; type: functional; conditions: Human alphaherpesvirus 1, KOS; in short: as §1
# Vero = experiment: Cytotoxicity against african green monkey Vero cells; type: cell-based; conditions: chlorocebus sabaeus
# In short: (§2)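 Uninfected cell cultures exposed to test compounds alongside antiviral assays; minimum cytotoxic concentration (MCC) = concentration causing a microscopically detectable alteration of cell morphology.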
# Coxsackievirus B4 [5] = experiment: Antiviral activity against Coxsackie virus B4 in african green monkey Vero cells assessed as reduction of virus-induced cytopathogenicity; type: functional; conditions: Enterovirus B; in short: as §1
# Human betaherpesvirus 5 [6] = experiment: Antiviral activity against human cytomegalovirus Davis infected HEL cells assessed as reduction in virus plaque formation; type: functional, organism-based; conditions: Human betaherpesvirus 5, Davis
# Punta Toro virus = experiment: Antiviral activity against Punta Toro virus in african green monkey Vero cells assessed as reduction of virus-induced cytopathogenicity; type: functional; in short: as §1
# Human alphaherpesvirus 2 [7] = experiment: Antiviral activity against HSV2 G in human E6SM cells assessed as reduction of virus-induced cytopathogenicity; type: functional; conditions: Human alphaherpesvirus 2, G; in short: as §1
# [8] = Cytotoxicity against human HeLa cells; type: cell-based; in short: as §2
# [9] = Cytotoxicity against human E6SM cells; type: cell-based; conditions: E6SM cells; in short: as §2
# Sindbis virus = experiment: Antiviral activity against Sindbis virus in african green monkey Vero cells assessed as reduction of virus-induced cytopathogenicity; type: functional; in short: as §1
# [10] = system: Vesicular stomatitis virus; experiment: Antiviral activity against in Vesicular stomatitis virus in human HEL cells assessed as reduction of virus-induced cytopathogenicity; type: functional; in short: as §1
# [11] = system: Human immunodeficiency virus 2; experiment: Antiviral activity against HIV2 ROD in human MT4 cells assessed as protection against virus-induced cytopathogenicity by MTT assay; type: functional, organism-based; set-up: Activity: concentration or dose not given beside the values; conditions: for IC50: Human immunodeficiency virus 2, ROD, MT4
# In short: (§3)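 MT-4 cells at 6 × 10⁵ cells/ml infected with HIV-1 IIIB or HIV-2 ROD at 100–300 CCID50; compounds in serial five-fold dilutions, triplicate mock- and virus-infected wells. MTT viability read at 540 and 690 nm after 5 days, median OD of three wells; EC50 = 50% protection from viral cytopathic effect.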
# [12] = system: Vesicular stomatitis virus; experiment: Antiviral activity against vesicular stomatitis virus in human HeLa cells assessed as inhibition of virus-induced cytopathogenicity; type: functional; in short: as §1
# [13] = system: Mammalian orthoreovirus 1; experiment: Antiviral activity against Reo virus 1 in african green monkey Vero cells assessed as reduction of virus-induced cytopathogenicity; type: functional; in short: as §1
# [14] = Cytotoxicity against human MT4 cells by MTT assay; type: cell-based
# In short: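 Mock-infected MT-4 cells (6 × 10⁵ cells/ml) with serial five-fold compound dilutions in triplicate; MTT reduction read at 540 and 690 nm after 5 days, median OD of three wells; CC50 = concentration reducing OD540 of mock-infected control by 50%.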
# [15] = system: Human immunodeficiency virus 1; experiment: Antiviral activity against HIV1 3B in human MT4 cells assessed as protection against virus-induced cytopathogenicity by MTT assay; type: functional, organism-based; set-up: Activity: concentration or dose not given beside the values; conditions: for IC50: Human immunodeficiency virus 1, 3B, MT4; in short: as §3
# Human alphaherpesvirus 2 [16] = experiment: Antiviral activity against HSV2 G in human HEL cells assessed as reduction of virus-induced cytopathogenicity; type: functional; conditions: Human alphaherpesvirus 2, G; in short: as §1
# [17] = Cytotoxicity against human HEL cells assessed as alteration of cell morphology; type: cell-based; in short: as §2
# Human betaherpesvirus 5 [18] = experiment: Antiviral activity against human cytomegalovirus AD169 infected HEL cells assessed as reduction in virus plaque formation; type: functional, organism-based; conditions: Human betaherpesvirus 5, AD169, HEL
# [19] = system: Vesicular stomatitis virus; experiment: Antiviral activity against in Vesicular stomatitis virus in human E6SM cells assessed as reduction of virus-induced cytopathogenicity; type: functional; in short: as §1
# Human alphaherpesvirus 3 [20] = experiment: Antiviral activity against TK- VZV 07/1 infected HEL cells assessed as reduction in virus plaque formation; type: functional, organism-based; conditions: Human alphaherpesvirus 3, 07/1, HEL
# [21] = system: Respiratory syncytial virus; experiment: Antiviral activity against respiratory syncytial virus in human HeLa cells assessed as inhibition of virus-induced cytopathogenicity; type: functional; in short: as §1
# Coxsackievirus B4 [22] = experiment: Antiviral activity against Coxsackie virus B4 in human HeLa cells assessed as inhibition of virus-induced cytopathogenicity; type: functional; conditions: Enterovirus B; in short: as §1
# Human alphaherpesvirus 3 [23] = experiment: Antiviral activity against TK+ VZV OKA infected HEL cells assessed as reduction in virus plaque formation; type: functional, organism-based; conditions: Human alphaherpesvirus 3, OKA
# Human alphaherpesvirus 1 [24] = experiment: Antiviral activity against HSV1 KOS in human E6SM cells assessed as reduction of virus-induced cytopathogenicity; type: functional; conditions: Human alphaherpesvirus 1, KOS; in short: as §1
Compound,MIC (Human alphaherpesvirus 1 [1]) [µg/mL],CC50 [2] [µg/mL],MIC (Human alphaherpesvirus 1 [3]) [µg/mL],MIC (Human respirovirus 3) [µg/mL],MIC (Human alphaherpesvirus 1 [4]) [µg/mL],Activity (Vero) [µg/mL],MIC (Coxsackievirus B4 [5]) [µg/mL],EC50 (Human betaherpesvirus 5 [6]) [µg/mL],MIC (Punta Toro virus) [µg/mL],MIC (Human alphaherpesvirus 2 [7]) [µg/mL],MCC [8] [µg/mL],MCC [9] [µg/mL],MIC (Sindbis virus) [µg/mL],MIC [10] [µg/mL],MIC [12] [µg/mL],MIC (Human alphaherpesvirus 2 [16]) [µg/mL],MCC [17] [µg/mL],EC50 (Human betaherpesvirus 5 [18]) [µg/mL],MIC [19] [µg/mL],MIC (Human alphaherpesvirus 1 [24]) [µg/mL],other results
CCNC(=S)Nc1ccc(OCc2n[nH]c(=S)n2-c2ccccc2)cc1,> 400,> 50,> 400,> 80,> 400,400,80,> 100,> 80,> 400,400,> 400,> 80,> 400,> 80,> 400,> 400,> 100,> 400,> 400,Activity [11]: 11%; IC50 [11]: > 19.4 µg/mL; MIC [13]: > 80 µg/mL; CC50 [14]: 22 µg/mL; Activity [15]: 1%; IC50 [15]: > 15 µg/mL; EC50 (Human alphaherpesvirus 3 [20]): > 100 µg/mL; MIC [21]: > 80 µg/mL; MIC (Coxsackievirus B4 [22]): > 80 µg/mL; EC50 (Human alphaherpesvirus 3 [23]): > 100 µg/mL
C=CCn1c(COc2ccc(NC(=S)NC)cc2)n[nH]c1=S,> 400,> 50,> 400,> 80,> 400,400,> 80,> 100,> 80,> 400,400,> 400,> 80,> 400,> 80,> 400,> 400,> 100,> 400,> 400,Activity [11]: 3.5%; IC50 [11]: > 110 µg/mL; MIC [13]: > 80 µg/mL; CC50 [14]: 108 µg/mL; Activity [15]: 1%; IC50 [15]: > 101 µg/mL; EC50 (Human alphaherpesvirus 3 [20]): > 100 µg/mL; MIC [21]: > 80 µg/mL; MIC (Coxsackievirus B4 [22]): > 80 µg/mL; EC50 (Human alphaherpesvirus 3 [23]): > 100 µg/mL
Nc1ccn(C[C@@H](CO)OCP(=O)(O)O)c(=O)n1.O.O [CIDOFOVIR],,≥ 18,,,,,,0.64,,,,,,,,,> 400,0.075,,,
O=c1[nH]c(=O)n([C@H]2C[C@H](O)[C@@H](CO)O2)cc1/C=C/Br [BRIVUDINE],> 400,,> 400,> 400,0.0768,> 400,> 400,,> 400,80,≥ 400,> 400,> 400,> 400,> 400,80,> 400,,> 400,0.0768,MIC [13]: > 400 µg/mL; EC50 (Human alphaherpesvirus 3 [20]): 25 µg/mL; MIC [21]: > 400 µg/mL; MIC (Coxsackievirus B4 [22]): > 400 µg/mL; EC50 (Human alphaherpesvirus 3 [23]): 0.02 µg/mL
C=CCNC(=S)Nc1ccc(OCc2n[nH]c(=S)n2-c2ccccc2)cc1,240,> 50,240,> 80,240,400,48,> 100,> 80,240,400,> 400,> 80,240,> 80,240,> 400,> 100,240,240,Activity [11]: 0.5%; IC50 [11]: > 103 µg/mL; MIC [13]: > 80 µg/mL; CC50 [14]: 107 µg/mL; Activity [15]: 1.5%; IC50 [15]: > 92.3 µg/mL; EC50 (Human alphaherpesvirus 3 [20]): > 100 µg/mL; MIC [21]: > 80 µg/mL; MIC (Coxsackievirus B4 [22]): > 80 µg/mL; EC50 (Human alphaherpesvirus 3 [23]): > 100 µg/mL
S=C(Nc1ccccc1)Nc1ccc(OCc2n[nH]c(=S)n2-c2ccccc2)cc1,> 80,> 50,> 80,> 16,> 80,80,> 16,37,> 16,> 80,80,400,> 16,> 80,> 16,> 80,400,> 20,> 80,> 80,Activity [11]: 4.5%; IC50 [11]: > 41.5 µg/mL; MIC [13]: > 16 µg/mL; CC50 [14]: 44.1 µg/mL; Activity [15]: 5.5%; IC50 [15]: > 30.6 µg/mL; EC50 (Human alphaherpesvirus 3 [20]): 39 µg/mL; MIC [21]: > 16 µg/mL; MIC (Coxsackievirus B4 [22]): > 16 µg/mL; EC50 (Human alphaherpesvirus 3 [23]): 26 µg/mL
Nc1nc2c(ncn2COC(CO)CO)c(=O)[nH]1 [GANCICLOVIR],2.4,87,2.4,,0.032,,,1.9,,0.032,,> 100,,> 100,,0.032,> 100,0.64,> 100,0.032,
Cn1c(COc2ccc(N)cc2)n[nH]c1=S,80,> 50,80,> 3.2,400,16,> 3.2,> 100,> 3.2,80,> 400,> 400,> 3.2,> 400,> 400,80,> 400,> 100,> 400,400,Activity [11]: 4%; IC50 [11]: > 125 µg/mL; MIC [13]: > 3.2 µg/mL; CC50 [14]: ≥ 119 µg/mL; Activity [15]: 2.5%; IC50 [15]: > 125 µg/mL; EC50 (Human alphaherpesvirus 3 [20]): > 100 µg/mL; MIC [21]: > 400 µg/mL; MIC (Coxsackievirus B4 [22]): > 400 µg/mL; EC50 (Human alphaherpesvirus 3 [23]): > 100 µg/mL
C=CCNC(=S)Nc1ccc(OCc2n[nH]c(=S)n2C)cc1,240,> 50,240,> 80,> 400,400,48,> 100,> 80,240,400,> 400,> 80,> 400,> 80,240,> 400,> 100,> 400,> 400,Activity [11]: 3%; IC50 [11]: > 114 µg/mL; MIC [13]: > 80 µg/mL; CC50 [14]: ≥ 107 µg/mL; Activity [15]: 1.5%; IC50 [15]: > 107 µg/mL; EC50 (Human alphaherpesvirus 3 [20]): > 100 µg/mL; MIC [21]: > 80 µg/mL; MIC (Coxsackievirus B4 [22]): > 80 µg/mL; EC50 (Human alphaherpesvirus 3 [23]): > 100 µg/mL
CNC(=S)Nc1ccc(OCc2n[nH]c(=S)n2-c2ccccc2)cc1,> 400,> 50,> 400,> 80,> 400,400,> 80,> 100,> 80,> 400,400,> 400,> 80,> 400,> 80,> 400,> 400,> 100,> 400,> 400,Activity [11]: 2%; IC50 [11]: > 113 µg/mL; MIC [13]: > 80 µg/mL; CC50 [14]: ≥ 83.5 µg/mL; Activity [15]: 0.5%; IC50 [15]: > 83.5 µg/mL; EC50 (Human alphaherpesvirus 3 [20]): > 100 µg/mL; MIC [21]: > 80 µg/mL; MIC (Coxsackievirus B4 [22]): > 80 µg/mL; EC50 (Human alphaherpesvirus 3 [23]): > 100 µg/mL
